In the library only some 1.8% were active in any assay of this set; here they are far more common.
GSTO1 inh: inhibitors of recombinant GSTO1, primary screen, counter-screen for RBBP9 inhibitor project, biochemical, fluorescence polarization | inhibition, % at 5.96 µM | 300,000 tested, 1.1% active | Glutathione S-transferase omega-1 (Homo sapiens), P78417 | activity-based probe fluorescence polarization;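 active = inhibition above the campaign mean inhibition plus 3 SD, cut at about 35% in these data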;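 note: 0% = GSTO1-1 with DMSO and 100% = wells lacking GSTO1-1 enzyme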
Target sequence (P78417 whole entry, looked up): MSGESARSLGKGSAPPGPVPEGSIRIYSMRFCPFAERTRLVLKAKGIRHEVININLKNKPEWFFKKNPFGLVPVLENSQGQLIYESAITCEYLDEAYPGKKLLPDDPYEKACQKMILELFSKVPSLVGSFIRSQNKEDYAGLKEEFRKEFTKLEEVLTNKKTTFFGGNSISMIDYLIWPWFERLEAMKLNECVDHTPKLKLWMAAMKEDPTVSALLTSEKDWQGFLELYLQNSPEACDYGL
TDP2 absorb: human TDP2 enzyme inhibitors, primary screen, biochemical, epi absorbance, recombinant enzyme | 370,000 tested, 0.34% active | Tyrosyl-DNA phosphodiesterase 2 (Homo sapiens), O95551 | AID 720702, 2013 | T5PNP hydrolysis, p-nitrophenol absorbance 415 nm | inhibition, % at 12.8 µM;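 active = inhibition above the mean of all tested compounds plus 3 SD, set per campaign, cut at about 25% in these data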;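 note: 0% = DMSO with enzyme and 100% = buffer with substrate but no TDP2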
Target sequence (O95551 whole entry, looked up): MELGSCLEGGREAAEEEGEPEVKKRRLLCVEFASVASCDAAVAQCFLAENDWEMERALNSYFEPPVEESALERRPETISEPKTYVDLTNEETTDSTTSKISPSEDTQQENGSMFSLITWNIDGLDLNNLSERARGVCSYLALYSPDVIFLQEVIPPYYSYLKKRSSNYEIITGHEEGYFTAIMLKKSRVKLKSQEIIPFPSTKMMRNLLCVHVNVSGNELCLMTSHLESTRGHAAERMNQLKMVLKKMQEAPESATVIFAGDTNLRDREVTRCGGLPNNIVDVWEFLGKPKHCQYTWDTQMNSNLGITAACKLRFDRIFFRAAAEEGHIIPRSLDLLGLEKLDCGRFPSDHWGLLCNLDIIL
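Material: recombinant human TDP2; quantity: TDP2 enzyme at 120 nM final; medium: Tris-HCl pH 7.5 with MgCl2; compound: single concentration, 12.8 µM nominal, with 1% DMSO; incubation: 2 h enzyme incubation at 37 °C; signal: epi absorbance; measure: percent inhibition; benchmarks: high control without enzyme, low control DMSO plus TDP2; repeats: singlicate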
CTSL1 counter: Fasciola hepatica cathepsin L1 inhibitors, primary screen, counter-screen for PFM18AAP inhibitor project, biochemical, QFRET, fluorogenic peptide substrate | recombinant F. hepatica cathepsin L1, Z-Leu-Arg-MCA fluorescence | inhibition, % at 5.96 µM | 300,000 tested, 0.49% active | AID 1906, 2009;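 active = inhibition above the mean of all tested compounds plus 3 SD, set per screening campaign, cut at about 17% in these data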;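 note: 0% = plate median of test compound wells and 100% = 1 µM Z-Phe-Ala-diazomethylketone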
PAD4 FP inh: human PAD4 inhibitors, primary screen, biochemical, fluorescence polarization, 1536-well format | Protein-arginine deiminase type-4 (Homo sapiens), Q9UM07 | recombinant PAD4, RCA probe fluorescence polarization | inhibition, % at 6.36 µM | 330,000 tested, 0.41% active;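 active = percent inhibition above a cutoff equal to the mean of all tested compounds plus 3 SD, cut at about 15% in these data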;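 note: 0% = PAD4 with RCA probe and DMSO and 100% = probe without PAD4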
Apaf-1 inh: inhibitors of human Apaf-1 apoptosome, primary screen, biochemical, DEVD-Rh110 fluorescence, uHTS; Apoptotic protease-activating factor 1 (Homo sapiens), O14727; reconstituted apoptosome caspase-3 activity; inhibition, % at 20 µM; 330,000 tested, 0.71% active; AID 489030, 2010; active = inhibition of at least 40% at 20 µM;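 note: plate controls were DMSO wells for no effect and DEVD-CHO caspase inhibitor wells for full effect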
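System: reconstituted apoptosome with Apaf-1, cytochrome c, caspase-9, procaspase-3, dATP; Signal: Rh110 fluorescence intensity; Schedule: 30 min compound preincubation, 50 min activation, room temperature; Reagent: cytochrome c trigger plus (Z-DEVD)2-Rh110 caspase-3 substrate.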
GSTO1 confirm: GSTO1 inhibitor hit confirmation, counter-screen for RBBP9 inhibitor project, biochemical, fluorescence polarization, triplicate. shares compounds with GSTO1 inh. recombinant GSTO1, probe fluorescence polarization. inhibition, % at 5.96 µM. 2,400 tested, 54% active;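 active = inhibition above the primary screen's cutoff, its mean inhibition plus 3 SD, cut at about 35% in these data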;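 note: loss of polarization as inhibitors block binding of rhodamine sulfonate ester activity probe; 0% = GSTO1 with DMSO and 100% = wells lacking GSTO1 enzyme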
GSTO1 recomb ABPP: inhibitors of purified human GSTO1, late-stage follow-up, biochemical, gel ABPP, SE-Rh probe, percent inhibition. 130 tested, 30% active. inhibition, % at 1 µM. shares compounds with GSTO1 inh. recombinant GSTO1, gel ABPP SE-Rh probe fluorescence;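 active = inhibition of the enzyme GSTO1 above about 75%, limit read from the data; inactive = inhibition below that limit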
* hit, by the source's call; nt = no result given.

SMILES | GSTO1 inh | TDP2 absorb | CTSL1 counter | PAD4 FP inh | Apaf-1 inh | GSTO1 confirm | others
C=CCN(CC#Cc1ccccn1)Cc1ccc(OC)cc1OC | nt | -3 | nt | nt | nt | nt
COc1ccc2c3c(cccc13)N(C)N=C2C | 70* | 10 | 0 | 10 | 73* | 64*
Cc1nc(-n2nnc3ccccc32)c2c3c(sc2n1)CCCC3 | 127* | 13 | -2 | -3 | 3 | 3
O=C(CSc1ncc(-c2ccc(F)cc2)n1Cc1ccco1)Nc1nccs1 | 3 | -3 | 10 | -5 | 35 | nt
CCCC1=Nc2cc(C(=O)NCCCOC(C)C)ccc2Sc2ccccc21 | -12 | -9 | -3 | -7 | 25 | nt
COc1cccc2c1NC(C(=O)O)C1CC=CC21 (stereo not given) | 61* | nt | -5 | 1 | 20 | 46*
Cc1ccc(S(=O)(=O)N[C@@H](Cc2ccccc2)C(=O)CCl)cc1 | 45* | 10 | 70* | 8 | 0 | 55*
Cc1ccccc1N1CCN(C2=Nc3ccccc3Sc3ccccc32)CC1 | nt | -7 | nt | nt | nt | nt
Oc1ccccc1C=NN1CCN(Cc2ccccc2)CC1 | nt | -3 | nt | nt | nt | nt
O=c1[nH]c2ccccc2c2oc(CCl)nc12 | 87* | 3 | 8 | -2 | -21 | 99* | GSTO1 recomb ABPP=69
CCCCNC(=O)Oc1c(Br)cc2sc(=O)oc2c1Br | 66* | nt | 23* | -10 | 21 | 19
Cn1c(NC(=O)c2ccc(Cl)cc2)c(-c2ccccn2)c(=O)c2ccccc21 | 44* | 7 | 3 | 5 | -14 | 5
COc1ccc(-c2cc(=O)oc3c(O)c(O)ccc23)cc1 | 58* | -2 | 2 | 7 | 6 | 19
COC1(OC)N=C(N)C2(C#N)C(c3cccc(Oc4ccccc4)c3)C12C#N (stereo not given) | 65* | -7 | -1 | -1 | 5 | 30
Cn1c2ccccc2c2cc(/C=N/NC(=O)c3cc(O)ccc3O)ccc21 | 82* | 11 | 1 | 2 | 32 | 40*
C#CC(=O)N(c1cc(OC)ccc1OC)C(C(=O)NC1CCCC1)c1cccs1 (stereo not given) | 65* | nt | 34* | 0 | 16 | 68*
O=C(N/N=C/c1ccc([N+](=O)[O-])o1)c1ccc(NS(=O)(=O)c2cccs2)cc1 | 55* | -3 | 7 | 0 | -1 | 19
O=C1CN(C(=O)COC(=O)CNC(=O)c2ccccc2)c2ccccc2N1 | 89* | 7 | -3 | -3 | -5 | 3
COc1ccc(C2(C)NC(=O)N(CC(=O)NCCC3=CCCCC3)C2=O)cc1OC (stereo not given) | 39* | -12 | 0 | -4 | -3 | 22
OC(c1ccccc1)(c1ccccc1)C1CCN(CCCOc2cccc(C(F)(F)F)c2)CC1 | nt | -2 | nt | nt | nt | nt
CCN(CC)CCN(C(=O)CCS(=O)(=O)c1ccccc1)c1nc2cc(OC)c(OC)cc2s1 | 3 | -14 | 7 | -1 | 25 | nt
S=c1[nH]c2ccccc2n2c(=S)[nH]nc12 | 59* | 7 | -1 | 2 | 3 | 39*
O=C(C(=O)N1CCN(S(=O)(=O)c2ccccc2)CC1)c1cccc(C(F)(F)F)c1 | nt | -4 | nt | nt | nt | nt
CCN(CC)C(=O)c1cc([N+](=O)[O-])cc2c1-c1ccc([N+](=O)[O-])cc1C2=C(C#N)C#N | 38* | 0 | 3 | -3 | -3 | 25
CCOC(=O)NC1(NCc2ccccc2)Oc2ccccc2O1 | 61* | 1 | 0 | -3 | 7 | 5
SMILES | GSTO1 inh | TDP2 absorb | CTSL1 counter | PAD4 FP inh | Apaf-1 inh | GSTO1 confirm | others
O=C(Nc1ccccc1F)c1ccc([N+](=O)[O-])s1 | 44* | 2 | -4 | 1 | -3 | 12
C[C@H](c1ccccc1)N1C[C@@H](COCc2ccccc2)Oc2cccc(Oc3ccc(F)cc3)c2S1(=O)=O | nt | 8 | nt | nt | nt | nt
Cc1cc(C)c(Nc2cc(S(=O)(=O)O)c(N)c3c2C(=O)c2ccccc2C3=O)c(C)c1 | 80* | -6 | 4 | 9 | nt | 88*
CN(CCOC(=O)CCCc1ccccc1)C1CN(Cc2cn(Cc3ccccc3F)nn2)S(=O)(=O)C1 (stereo not given) | nt | 5 | nt | nt | nt | nt
CC(C)NC[C@H](O)COc1cccc2ccccc12 | 1 | -7 | 1 | -7 | -6 | nt
CCOC(=O)c1c(C)[nH]c(C)c1C(=O)COC(=O)c1c(OC)cccc1OC | 3 | -8 | -7 | -2 | 1 | nt
CCCCNc1ccc2c(c1)OC[C@H](Cc1ccccc1)NS2(=O)=O | nt | 3 | nt | nt | nt | nt
CCOC(=O)C1=CCN(S(=O)(=O)c2ccc(Br)cc2)C1c1ccc(Br)cc1 (stereo not given) | nt | 0 | nt | nt | nt | nt
O=C(O)CCCN1C(=O)/C(=C/C=C/c2ccco2)SC1=S | 42* | 5 | 0 | -7 | 37 | 37*
COC(=O)[C@]12C[C@H](CC(=O)N3CCCC3)C(=O)N(Cc3ccccc3)C1=C[C@H](C(C)C)O[C@@H]2C1CC1 | nt | -12 | nt | nt | nt | nt
CCOc1ccc(-n2c(SCC(=O)Nc3ccc(OCc4ccccc4)cc3)nnc2-c2ccc(Cl)cc2)cc1 | nt | 10 | nt | nt | nt | nt
COC(=O)c1cc2c(c3c4cc(F)ccc4n(S(=O)(=O)c4ccccc4)c13)C(=O)N(Cc1ccco1)C2 | nt | -3 | nt | nt | nt | nt
O=C(CSc1nc2ccccc2o1)N/N=C/c1ccc(O)c(O)c1 | 57* | -20 | -1 | 2 | -24 | 11
O=[N+]([O-])c1cncc([N+](=O)[O-])c1Nc1cccc(O)c1 | 70* | 1 | 3 | 6 | -64 | 13
Cn1c(=O)oc2cc(NC(=O)CCl)ccc21 | 76* | -5 | 13 | -4 | -8 | 87*
CCOC(=O)C1CCN(c2cc3c(cc2NC(=O)c2cc(OC)ccc2Br)n(C)c(=O)n3C)CC1 | -1 | 4 | 2 | -3 | 36 | nt
O=C(OC12CCCN(C1)/C(=C/c1cccc(Cl)c1)C2)c1cccc(F)c1 (stereo not given) | nt | 0 | nt | nt | nt | nt
CCOc1cc(C(c2c(C)[nH][nH]c2=O)c2c(C)[nH][nH]c2=O)cc(Br)c1OC | 19 | -1 | 0 | -13 | 14 | nt
COc1ccc(Cc2nnc(SCC(=O)N3CCN(c4ccccc4)CC3)o2)cc1 | 10 | -7 | -7 | -1 | 10 | nt

From PubChem BioAssay
